Measured values from paper PMC12311552 (Molecular Metabolism, 2025).
Numbered stars: 1 amine (or outer) side, 2 acyl side, 3 side chain; on linkers, the order of the positions; unused ones are H or OH. Side chains are listed from the residue outwards. Peptide text beside a SMILES is read from it. * marks the point of attachment. Cy5(nonsulfonated) = CN1C(=CC=CC=CC2=[N+](CCCCCC(=O)*)c3ccccc3C2(C)C)C(C)(C)c2ccccc21; C18 diacid = O=C(O)CCCCCCCCCCCCCCCCC(=O)*; γGlu = O=C(O)[C@H](CCC(=O)[*:2])N[*:1]; Isovaleryl = CC(C)CC(=O)*; AEEA = NCCOCCOCC(=O)O

How the values were obtained:
male NMRI mice = assay: Acute food intake in lean mice; format: in vivo, mouse
Outline: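 Males, 5 weeks old on arrival, 4/cage, lights off 3 PM, chow ad libitum. Randomised by bodyweight (n = 7–8/group) with a vehicle group (50 mM phosphate pH 7.0, 5% mannitol; 5 mL/kg). Fasted from 6 h before night, dosed SC once 1 h before dark. Hourly food intake over 24 h as % of vehicle mean. ED50 by nonlinear fit.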

[1] = system: Chow-fed male C57BL/6JRj mice; assay: 3D whole-brain imaging by light-sheet fluorescence microscopy; format: in vivo, mouse; conditions: single s.c. dose 100 nmol/kg; SFO, AP, ME, choroid plexus, ARH
Outline: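 Chow-fed males (n = 8/group) got one SC dose of unlabelled test compound or a Cy5-labelled analogue (Lys10), each 100 nmol/kg, and were killed at 6 h. Competition group: unlabelled 100 nmol/kg SC at 0, 8 and 24 h, labelled analogue 1 h later, killed after 1 h. Tongue was positive control. Tissue was perfusion-fixed, cleared and light-sheet imaged, giving atlas-aligned regional mean fluorescence (CVOs, ARH).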

human NPY2R (human) = human NPY2R (human) (UniProt P49146); assay: radioligand binding
Sequence of human NPY2R (human) (P49146 whole entry): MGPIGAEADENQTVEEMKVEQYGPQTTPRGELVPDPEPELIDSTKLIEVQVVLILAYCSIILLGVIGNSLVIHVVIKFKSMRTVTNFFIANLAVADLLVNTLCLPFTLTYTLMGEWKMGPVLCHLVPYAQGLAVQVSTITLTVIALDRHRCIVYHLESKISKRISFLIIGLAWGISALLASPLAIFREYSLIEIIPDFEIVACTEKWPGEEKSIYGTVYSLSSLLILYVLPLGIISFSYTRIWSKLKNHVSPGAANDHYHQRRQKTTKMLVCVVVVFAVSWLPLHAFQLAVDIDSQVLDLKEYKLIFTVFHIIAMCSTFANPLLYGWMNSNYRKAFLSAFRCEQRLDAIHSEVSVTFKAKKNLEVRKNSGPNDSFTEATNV

human NPY1R = biological target: T1, human NPY1R (Homo sapiens, UniProt P25929); assay: Competitive radioligand binding, membrane preparations, 125I-PYY1–36; conditions: up to 1 μM
T1 sequence (P25929 1-384): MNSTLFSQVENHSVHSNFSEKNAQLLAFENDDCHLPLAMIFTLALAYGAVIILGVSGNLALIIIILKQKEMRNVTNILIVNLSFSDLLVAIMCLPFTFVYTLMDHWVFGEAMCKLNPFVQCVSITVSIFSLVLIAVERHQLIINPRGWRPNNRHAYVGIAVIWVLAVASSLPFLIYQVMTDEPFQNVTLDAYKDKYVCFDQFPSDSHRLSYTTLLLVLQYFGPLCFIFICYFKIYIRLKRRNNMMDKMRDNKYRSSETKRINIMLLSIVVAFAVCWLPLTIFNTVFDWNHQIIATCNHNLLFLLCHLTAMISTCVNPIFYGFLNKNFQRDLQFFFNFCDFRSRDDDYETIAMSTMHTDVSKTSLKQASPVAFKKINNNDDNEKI

human NPY4R = human NPY4R (Homo sapiens, UniProt P50391); assay: Competitive radioligand binding, membrane preparations, 125I-PP; conditions: up to 1 μM
Sequence of human NPY4R (P50391 whole entry): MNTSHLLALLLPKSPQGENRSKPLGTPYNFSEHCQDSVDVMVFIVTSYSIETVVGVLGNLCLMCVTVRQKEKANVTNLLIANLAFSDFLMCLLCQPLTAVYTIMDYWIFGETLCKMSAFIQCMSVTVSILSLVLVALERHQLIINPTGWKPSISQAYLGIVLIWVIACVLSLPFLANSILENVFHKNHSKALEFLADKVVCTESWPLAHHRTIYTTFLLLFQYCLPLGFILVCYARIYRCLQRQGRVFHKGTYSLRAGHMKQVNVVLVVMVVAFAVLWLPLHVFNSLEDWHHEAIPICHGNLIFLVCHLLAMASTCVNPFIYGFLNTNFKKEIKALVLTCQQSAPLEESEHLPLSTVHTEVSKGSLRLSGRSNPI

[2] = Pharmacokinetic study in mice; format: in vivo; conditions: male, NMRI, mouse, plasma, sc, 30 nmol/kg
Outline: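 Male NMRI mice got a single dose of 30 nmol/kg, IV (N = 2) or SC (N = 3), in 50 mM phosphate pH 7.0 with 5% mannitol at 5 mL/kg. Plasma was sampled at several times after dosing, stored at -20 °C, and quantified by LC-MS/MS.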

[3] = Pharmacokinetic study in dogs; format: in vivo; conditions: male, beagle, dog, plasma, sc, 5 nmol/kg
Outline: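 Male beagles were dosed once, IV 1.25 nmol/kg (N = 2) or SC 5 nmol/kg (N = 3). Plasma was sampled at several times after dosing, stored at -20 °C, and assayed by LC-MS/MS.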

male C57BL/6JRj mice = assay: Acute gastric emptying in lean mice; format: in vivo, mouse
Outline: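 Males aged 9–10 weeks were fasted 8.5 h, then a basal blood glucose sample was taken for randomisation. After a further 30 min fast they got one SC dose. At 3 h, glucose 2 g/kg plus acetaminophen 100 mg/kg was gavaged (10 mL/kg). Blood acetaminophen and glucose were measured pre-load (20 min) and at 10, 30 and 60 min post-load. Gastric emptying was read as change in acetaminophen exposure.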

diet-induced obese mice = assay: Subchronic, repeated dose study in diet-induced obese mice; format: in vivo, mouse; conditions: DIO mice
[4] = system: Diet-induced obese (DIO) male C57BL6/J mice; assay: 3D whole-brain c-Fos imaging; format: in vivo, mouse; conditions: 8 nmol/kg, 4 h after dosing
Outline: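 Perfused 4 h post-dose. Brains were c-Fos immunolabelled, iDISCO+-cleared and imaged whole by light-sheet microscopy. c-Fos+ cells were atlas-mapped and counted per region, with region-wise statistics against vehicle.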

cynomolgus monkeys = assay: Cardiovascular study in cynomolgus monkeys; format: in vivo, cynomolgus monkey; conditions: subcutaneous supratherapeutic doses

Compound: CC[C@H](C)[C@H](NC(=O)[C@H](CCC(=O)O)NC(=O)[C@H](CCC(=O)O)NC(=O)[C@@H]1CCCN1C(=O)[C@H](CO)NC(=O)[C@H](C)NC(=O)[C@H](CC(=O)O)NC(=O)[C@H](CCCCNC(=O)CCCCC[N+]1=C(C=CC=CC=C2N(C)c3ccccc3C2(C)C)C(C)(C)c2ccccc21)NC(=O)[C@H](CCC(=O)O)NC(=O)[C@@H]1CCCN1C(=O)[C@H](CCCCNC(=O)COCCOCCNC(=O)COCCOCCNC(=O)CC[C@H](NC(=O)CCCCCCCCCCCCCCCCC(=O)O)C(=O)O)NC(=O)[C@H](C)NC(=O)[C@@H]1CCCN1C(=O)[C@H](C)NC(=O)CC(C)C)C(=O)N[C@@H](CCC(N)=O)C(=O)N[C@@H](CCCNC(=N)N)C(=O)N[C@@H](Cc1ccc(O)cc1)C(=O)N[C@@H](Cc1ccc(O)cc1)C(=O)N[C@H](C(=O)N[C@@H](CO)C(=O)N[C@@H](CC(C)C)C(=O)N[C@@H](CCCNC(=N)N)C(=O)N[C@@H](Cc1c[nH]cn1)C(=O)N[C@@H](Cc1ccc(O)cc1)C(=O)N[C@@H](Cc1ccc(O)cc1)C(=O)N[C@@H](CC(N)=O)C(=O)N[C@@H](Cc1c[nH]c2ccccc12)C(=O)N[C@@H](CC(C)C)C(=O)N[C@H](C(=O)N[C@@H](CCCNC(=N)N)C(=O)N[C@@H](CCC(N)=O)C(=O)N[C@@H](CCCNC(=N)N)C(=O)N[C@@H](Cc1ccc(O)cc1)C(N)=O)[C@@H](C)O)C(C)C [BI 3005788] (Isovaleryl-APAK([AEEA-AEEA-γGlu-C18 diacid])PEK(Cy5(nonsulfonated))DASPEEIQRYYVSLRHYYNWLTRQRY-NH2; N-terminus and C-terminus assumed)
- lowering of food intake up to 6 h post-dosing (male NMRI mice; acute dose 100 nmol/kg, Fig. S3a–b): comparable with BI 1820237 dosed at 30 nmol/kg
- fluorescence signal distribution in the mouse brain [1]: accumulated in 5 circumventricular organs

Compound: BI 1820237 (peptide)
- Ki (human NPY2R (human)): 0.82 nM

Compound: CC[C@H](C)[C@H](NC(=O)[C@H](CCC(=O)O)NC(=O)[C@H](CCC(=O)O)NC(=O)[C@@H]1CCCN1C(=O)[C@H](CO)NC(=O)[C@H](C)NC(=O)[C@H](CC(=O)O)NC(=O)[C@H](CCC(=O)O)NC(=O)[C@H](CCC(=O)O)NC(=O)[C@@H]1CCCN1C(=O)[C@H](CCCCNC(=O)COCCOCCNC(=O)COCCOCCNC(=O)CC[C@H](NC(=O)CCCCCCCCCCCCCCCCC(=O)O)C(=O)O)NC(=O)[C@H](C)NC(=O)[C@@H]1CCCN1C(=O)[C@H](C)NC(=O)CC(C)C)C(=O)N[C@@H](CCC(N)=O)C(=O)N[C@@H](CCCNC(=N)N)C(=O)N[C@@H](Cc1ccc(O)cc1)C(=O)N[C@@H](Cc1ccc(O)cc1)C(=O)N[C@H](C(=O)N[C@@H](CO)C(=O)N[C@@H](CC(C)C)C(=O)N[C@@H](CCCNC(=N)N)C(=O)N[C@@H](Cc1c[nH]cn1)C(=O)N[C@@H](Cc1ccc(O)cc1)C(=O)N[C@@H](Cc1ccc(O)cc1)C(=O)N[C@@H](CC(N)=O)C(=O)N[C@@H](Cc1c[nH]c2ccccc12)C(=O)N[C@@H](CC(C)C)C(=O)N[C@H](C(=O)N[C@@H](CCCNC(=N)N)C(=O)N[C@@H](CCC(N)=O)C(=O)N[C@@H](CCCNC(=N)N)C(=O)N[C@@H](Cc1ccc(O)cc1)C(N)=O)[C@@H](C)O)C(C)C [BI 1820237]
- binding to human NPY subtype 1 (human NPY1R): no binding was detected
- binding to human NPY subtype 4 (human NPY4R): no binding was detected
- Tmax [2]: 3 h
- MRT [3]: 103 h
- Emax, inhibition of food intake over 24 h (male NMRI mice; at the maximal tested dose of 100 nmol/kg): ~85%
- ED50, inhibition of food intake over 24 h (male NMRI mice; single subcutaneous dose): 14 nmol/kg
- ED50, reduction of gastric emptying (male C57BL/6JRj mice; lean mice, single dose, acetaminophen exposure): ~2 nmol/kg
- Glucose excursion (male C57BL/6JRj mice; oral glucose 2 g/kg, same experiment): not affected
- weight of the epididymal adipose tissue compared with the vehicle group (diet-induced obese mice; study end, BI 1820237 1 nmol/kg alone or with survodutide 7.5 nmol/kg): did not reduce
- food intake reduction on Day 1, 24 h post-dosing (diet-induced obese mice; 3 nmol/kg once daily s.c.): 18%
- food intake reduction on Day 1, 24 h post-dosing (diet-induced obese mice; 10 nmol/kg once daily s.c.): 59%
- maximal bodyweight-lowering effect (reduction) (diet-induced obese mice; 30 nmol/kg at Day 5 of dosing): 9%
- food intake reduction on Day 1, 24 h post-dosing (diet-induced obese mice; 30 nmol/kg once daily s.c.): 71%
- bodyweight reduction at the end of the study (non-significant) (diet-induced obese mice; 30 nmol/kg once daily, 4 weeks): 2%
- food intake after 4–5 days of dosing (diet-induced obese mice; 100 nmol/kg once daily): higher than the food intake in the vehicle group
- food intake reduction on Day 1, 24 h post-dosing (diet-induced obese mice; 100 nmol/kg once daily s.c.): 56%
- food intake after 4–5 days of dosing (diet-induced obese mice; 3, 10 and 30 nmol/kg once daily): returned to the level of the vehicle-treated group
- effect on bodyweight at the end of the study (diet-induced obese mice; other doses (3, 10, 100 nmol/kg) once daily, 4 weeks): no effect
- whole-brain c-Fos expression compared with vehicle [4]: little or no difference
- emesis (cynomolgus monkeys): induced emesis

Compound: survodutide [reference compound]
- bodyweight lowering versus baseline (diet-induced obese mice; after 28 days, survodutide 7.5 nmol/kg): 17%
- bodyweight lowering compared with the vehicle group (diet-induced obese mice; after 28 days, survodutide 7.5 nmol/kg alone or with 1 nmol/kg BI 1820237): 21%
- lean mass (diet-induced obese mice; survodutide alone, or with 3 nmol/kg BI 1820237 at study start or 1 nmol/kg at Day 8): No significant change
